TRPC6 inhibitor = mouse TRPC6 channel inhibition | HEK293-TRPC6, membrane potential dye, ACh-evoked depolarization; stronger effect = lower value | 1.1% of 310,000 active | B-score at 10 µM | Q61143;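 active = B-score under library mean minus 3 SD, initial fluorescence not abnormally high, positive integrated signal ratio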;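 also: B-score derived from integrated fluorescence ratio over the kinetic read; more negative B-score means stronger inhibition of depolarization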
TRPC4 potent = allosteric potentiators of mouse TRPC4 channel | Q9QUQ5 | 0.42% of 310,000 active | B-score at 10 µM | HEK293 TRPC4beta/mu-opioid, DAMGO EC20, Fluo-4 Ca2+ flux; stronger effect = higher value;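 active = B-score of calcium response area above 5 SD of library B-scores, with initial fluorescence ratio within 5 SD of library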;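 also: B-score of integrated fluorescence ratio over time as area under calcium response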
Target sequence (Q9QUQ5 whole entry, looked up): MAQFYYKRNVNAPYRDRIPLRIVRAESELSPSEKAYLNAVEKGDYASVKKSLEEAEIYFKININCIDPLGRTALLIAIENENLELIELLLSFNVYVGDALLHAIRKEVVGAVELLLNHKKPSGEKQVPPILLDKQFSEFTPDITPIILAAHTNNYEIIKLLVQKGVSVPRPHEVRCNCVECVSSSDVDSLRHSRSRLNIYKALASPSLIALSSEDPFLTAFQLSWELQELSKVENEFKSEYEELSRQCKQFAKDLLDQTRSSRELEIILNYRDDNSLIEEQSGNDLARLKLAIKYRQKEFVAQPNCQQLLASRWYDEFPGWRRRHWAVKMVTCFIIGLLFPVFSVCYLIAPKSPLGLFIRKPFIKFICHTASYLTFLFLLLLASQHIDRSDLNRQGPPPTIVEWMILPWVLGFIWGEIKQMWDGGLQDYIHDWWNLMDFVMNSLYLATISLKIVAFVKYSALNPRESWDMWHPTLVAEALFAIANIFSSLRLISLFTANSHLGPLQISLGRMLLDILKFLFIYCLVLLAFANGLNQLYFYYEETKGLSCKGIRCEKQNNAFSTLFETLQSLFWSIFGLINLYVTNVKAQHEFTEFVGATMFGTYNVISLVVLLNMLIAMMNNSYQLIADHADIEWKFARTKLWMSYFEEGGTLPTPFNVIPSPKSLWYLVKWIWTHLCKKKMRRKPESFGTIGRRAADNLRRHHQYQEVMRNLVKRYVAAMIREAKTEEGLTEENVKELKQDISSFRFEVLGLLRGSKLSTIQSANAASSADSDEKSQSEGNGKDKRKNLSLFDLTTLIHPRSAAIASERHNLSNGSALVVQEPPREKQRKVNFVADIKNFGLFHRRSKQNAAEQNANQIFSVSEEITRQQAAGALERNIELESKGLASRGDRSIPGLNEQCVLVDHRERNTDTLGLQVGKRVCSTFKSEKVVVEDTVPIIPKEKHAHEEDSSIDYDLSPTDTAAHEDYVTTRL
TRPC4 block = blocks the mouse TRPC4 cation channel; Q9QUQ5; HEK293 TRPC4beta/mu-opioid, DAMGO-evoked Fluo4 calcium flux; stronger effect = lower value; B-score at 10 µM; 0.39% of 300,000 active; AID 2247;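 active = B-score over 3 SD under the library average, no early fluorescence shift, positive overall ratio signal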
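Signal: kinetic Fluo4 fluorescence imaging of calcium influx. Material: stable TRPC4beta/mu-opioid receptor HEK293 cells. Probe or stimulus: DAMGO in two steps, submaximal then maximal.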
TRPC4 act = activators of mouse TRPC4 channel | Q9QUQ5 | HEK293 TRPC4beta/mu-opioid, Fluo4 calcium fluorescence; stronger effect = higher value | B-score at 10 µM | 0.49% of 310,000 active;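 active = B-score above 5 SD of library B-scores, and initial fluorescence ratio not above library mean plus 5 SD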;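 also: positive B-score marks a calcium rise read as TRPC4 activation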
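Assay system: HEK293 stable line with TRPC4beta plus mu-opioid receptor. Times: dye 45 min RT, read 110 s. Measured by: kinetic Fluo4 calcium fluorescence. Measure: B score of integrated ratio. Controls: assay buffer as low control, maximal DAMGO as high control.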
TRPC6 act = activates the mouse TRPC6 cation channel. Q61143. HEK293-TRPC6 membrane potential dye fluorescence; stronger effect = higher value. B-score at 10 µM. AID 2550. 0.13% of 310,000 active;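 active = B-score of the integrated fluorescence ratio above library mean plus 3 SD, and starting fluorescence ratio within library mean plus 5 SD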;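 also: higher score means more depolarization so channel activation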
* marks the source's active call; other numbers are inactive results; i = inactive. Rows were chosen to be rich in hits. Some 2.3% of all compounds tested hit in one or more screens of this group.

SMILES	TRPC6 inhibitor	TRPC4 potent	TRPC4 block	TRPC4 act	TRPC6 act
CC(C)(C)c1ccc(C(=O)C2CCCN(C3CCC3)C2)cc1 (centres undefined)	i	i	i	57*	i
Cc1ccsc1C(=O)C1CCCN(Cc2ccccc2O)C1 (centres undefined)	i	i	-6*	i	i
CC(=O)N(C)CC#CCN1CCC(O)CC1	i	i	i	i	i
CCCCN1C(=O)NC(=O)C2(Cc3c(nc4ccccn4c3=O)N3CCc4ccccc4C32)C1=O (centres undefined)	i	57*	i	i	i
O=[N+]([O-])c1ccc(N2CCNCC2)cc1NC1CC1	i	i	i	117*	i
CCNC(=O)C1OC(n2cnc3c(N)ncnc32)C(O)C1O (centres undefined)	i	i	i	53*	i
CCOc1ccc(-n2c(-c3ccoc3)nc3ccccc3c2=O)cc1	i	i	i	i	i
COc1ccc(CNCCc2cccc(F)c2)c2ccccc12	i	i	i	57*	i
Nc1cc(N2CCNCC2)ccc1[N+](=O)[O-]	i	26*	i	77*	i
CCCCn1c(NS(=O)(=O)c2ccccc2)c(C(=O)OCC)c2nc3ccccc3nc21	i	i	i	i	i
O=[N+]([O-])c1ccc(N2CCNCC2)cc1N1CCCCCC1	i	18*	i	i	i
Nc1nnc(P(c2ccccc2)c2ccccc2)s1	i	i	i	i	i
CCOC(=O)C1(CCc2ccccc2)CCN(Cc2ccc3c(c2)OCCO3)CC1	i	i	i	i	i
CC1=C2C3OC(=O)C(C)C3CC[C@@]2(C)C=CC1=O (some centres undefined)	i	i	i	i	i
Fc1ccc(C2NCCc3[nH]cnc32)cc1 (centres undefined)	i	i	i	60*	i
COc1ccc(OCCOc2cccc(C=C3C(=O)NC(=O)NC3=O)c2)cc1	i	i	i	i	i
O=[N+]([O-])c1cc2c(cc1CNCCc1ccc3c(c1)OCO3)OCO2	i	i	-8*	90*	i
CCOC(=O)C1(CCc2ccccc2)CCN(Cc2ccc(NC(C)=O)cc2)CC1	i	i	i	104*	i
Brc1ccc(CN2CCNCC2)s1	i	14*	i	i	i
O=C(c1ccc2c3c(cccc13)CC2)C1CCCN(CC2CC2)C1 (centres undefined)	i	i	i	158*	i
CN1CCN(c2nc(N(C)C)oc(=O)c2C#N)CC1	i	i	i	i	i
COc1cccc(CN2CCNCC2)c1OC	i	i	i	i	i
NS(=O)(=O)OC(CCc1ccccc1)C(Cl)(Cl)Cl (centres undefined)	i	12*	i	i	i
Cc1ccc2c(c1)C1CN(C)CCC1N2C(=O)c1cn(-c2ccccc2)nc1-c1ccccc1 (centres undefined)	i	23*	i	i	i
Cc1cccc(N=Cc2c(O)n(-c3ccccc3C)c(=O)[nH]c2=O)c1	i	24*	i	i	i
SMILES	TRPC6 inhibitor	TRPC4 potent	TRPC4 block	TRPC4 act	TRPC6 act
CN1CCN(/N=C/c2c(O)n(CCC3=CCCCC3)c(=S)[nH]c2=O)CC1	i	i	i	i	i
N#Cc1cc2c(nc1SCC(=O)Nc1cc(Cl)ccc1Cl)C1CCN2CC1	i	i	i	i	i
CCOP(=O)(OCC)C(NC(=O)C(C)C)C(Cl)(Cl)Cl (centres undefined)	i	i	i	i	i
CCC1=Nc2cc(C(=O)N3CCC4(CC3)OCCO4)ccc2Sc2ccc(C)cc21	i	i	-6*	i	i
CCC1=Nc2cc(C(=O)N3CCC4(CC3)OCCO4)ccc2Sc2ccccc21	i	i	i	i	i
Nc1ccc(Cl)cc1C(=O)c1ccccc1Cl	i	34*	i	i	i
Cc1cc(NCCN)nc2ccccc12	i	28*	i	i	i
COc1ccc(CNCCc2ccc(Cl)cc2)c(OC)c1OC	i	i	i	62*	i
CN1CC(C(=O)c2ccc([N+](=O)[O-])cc2)C(c2ccc(Cl)cc2)C1 (centres undefined)	i	13*	i	i	i
COc1cc(OC)c(OC)cc1CNCCc1ccc(OC)c(OC)c1	i	i	i	i	i
CCCCCc1nc2c(c(=O)c3ccccc3n2C)c(=O)n1C1CCCCCC1	i	i	i	i	i
CCOc1cccc(OCC)c2c(C)[n+](CC3CCCO3)c(C)c1-2 (centres undefined)	i	i	i	i	i
CCC(=O)OC1(Cc2ccc(CC)cc2)CC(C)N(C)CC1C (centres undefined)	i	i	-8*	48*	i
CCN(CC)c1nc2c(C)cccn2c(=O)c1C=C1C(=O)NC(=O)NC1=O	i	14*	i	i	i
CC1COC2N=C(N[N+](=O)[O-])NC2O1 (centres undefined)	i	i	i	i	i
CC(=O)NC1CC2CCC(C1)N2 (centres undefined)	i	i	i	i	i
COC[C@]12CN(C)C3C4[C@H](OC)[C@H]1C3([C@@H](OC)C[C@H]2O)[C@@H]1C[C@@]2(O)[C@H](OC(=O)c3ccccc3)[C@@H]1[C@]4(OC(C)=O)[C@@H](O)[C@@H]2OC	i	i	i	i	i
CN(C)S(=O)(=O)c1cc(NC(=O)COC(=O)Cc2ccccc2)ccc1Cl	i	i	i	i	i
CCc1n[nH]c(CCN)n1	i	i	i	155*	i
CCc1ccc(CN2CCCC(C(=O)c3sccc3C)C2)o1 (centres undefined)	i	i	-8*	i	i
CCCCn1c(O)c(/C(C)=N/NC(=O)Nc2ccccc2)c(=O)[nH]c1=O	i	i	i	i	i
COc1ccc(OC)c(N2C(=O)/C(=C/c3ccco3)C(=O)NC2=S)c1	i	10*	i	i	i
CC(=O)N1CCC(N2CCCC(C(=O)c3cccc(Cl)c3)C2)CC1 (centres undefined)	-5.65*	i	i	i	i
Cc1nccn1Cc1ccc(Cl)nc1	i	i	i	i	i

Compound activity as filed in PubChem.
